Test results published in ChEMBL document CHEMBL1275290, “4-Aminoquinoline derived antimalarials: synthesis, antiplasmodial activity and heme polymerization inhibition studies” (Eur J Med Chem, 2010).

Experiments:
[1] = Inhibition of beta-hematin polymerization by UV spectrophotometry based BHIA assay relative to untreated hemin control; assay type: functional
Outline: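 IC50 expressed as millimolar equivalents of compound relative to hemin needed to block beta-hematin formation by 50%. Triplicate readings converted to percent inhibition versus drug-free hemozoin control; IC50 from sigmoidal dose-response non-linear regression. Means ± SD from at least three experiments in duplicate.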

[2] = Binding affinity to hematin measured as association constant for 1:1 (hematin-compound) complex formation at pH 7.5
Outline: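 Spectrophotometric titration of hematin with compound in 40% aqueous DMSO, 20 mM HEPES, pH 7.5, 25 °C; hematin held in monomeric state. Association constant for 1:1 compound:hematin complex; means ± SD from at least three experiments in duplicate.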

[3] = test system: Plasmodium falciparum; assay: Antimalarial activity against chloroquine-sensitive Plasmodium falciparum D6 after 72 hrs by SYBR Green I fluorescence based method; assay type: functional, organism-based; details: D6, 72 h
Outline: (§1)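 Asynchronous continuous P. falciparum cultures diluted with uninfected erythrocytes in RPMI-1640 + 0.5% Albumax II to 0.2% parasitemia, 2% hematocrit. Compounds from 10 mM DMSO stock diluted in medium (0.1 nM–100 range). 72 h incubation under standard culture conditions; SYBR Green I fluorescence read (ex 497/em 520 nm). Triplicate experiments; IC50 from variable-slope sigmoidal dose–response fits.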

[4] = test system: Plasmodium falciparum; assay: Resistance index, ratio of IC50 for chloroquine-resistant Plasmodium falciparum Dd2 to IC50 for chloroquine-sensitive Plasmodium falciparum D6; assay type: functional
Outline: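 Ratio of Dd2 IC50 to D6 IC50, each from the 72 h SYBR Green I growth assay (0.2% parasitemia, 2% hematocrit, RPMI-1640 + 0.5% Albumax II), triplicate, IC50 from variable-slope sigmoidal fits.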

[5] = test system: Plasmodium falciparum; assay: Antimalarial activity against chloroquine-resistant Plasmodium falciparum Dd2 after 72 hrs by SYBR Green I fluorescence based method; assay type: functional, organism-based; details: Dd2, 72 h; outline: as §1

SMILES | IC50 [1] [mMequiv] | log Ks [2] | IC50 [3] [nM] | Ratio IC50 [4] | IC50 [5] [nM]
S=C(NCCCNc1ccnc2cc(Cl)ccc12)NCCCNc1ccnc2cc(Cl)ccc12 | 0.27 | 5.38 | 128 | 2.18 | 280
CCN(CC)C(=S)NCCCNc1ccnc2cc(Cl)ccc12 | 0.15 | 5.34 | 103 | 1.21 | 125
CN(C)C(=S)NCCCNc1ccnc2cc(Cl)ccc12 | 0.55 | 4.87 | 140 | – | –
CCN(CC)CCCC(C)Nc1ccnc2cc(Cl)ccc12 (configuration not stated) [CHLOROQUINE] | 0.17 | – | – | – | –
S=C(NCCCNc1ccnc2cc(Cl)ccc12)N1CCOCC1 | 0.34 | 4.94 | 180 | 3.08 | 556
CC(C)N(C(=S)NCCCNc1ccnc2cc(Cl)ccc12)C(C)C | 0.33 | 4.95 | 161 | 1.25 | 202
S=C(NCCCNc1ccnc2cc(Cl)ccc12)N1CCNCC1 | 0.69 | 4.46 | 333 | 2.33 | 778
S=C(NCCCNc1ccnc2cc(Cl)ccc12)Nc1ccc(Cl)cc1 | 0.48 | 4.23 | 234 | – | –
CNC(=S)NCCCNc1ccnc2cc(Cl)ccc12 | 0.66 | 4.57 | 177 | 1.2 | 213
CN1CCN(C(=S)NCCCNc2ccnc3cc(Cl)ccc23)CC1 | 0.35 | 4.98 | 59.1 | 1.16 | 68.4
S=C(NCCCNc1ccnc2cc(Cl)ccc12)NC1CC1 | 0.11 | 5.67 | 23.9 | 0.59 | 14.1
S=C(NCCCNc1ccnc2cc(Cl)ccc12)N1CCCC1 | 0.35 | 4.98 | 128 | 1.11 | 142
S=C(NCCCNc1ccnc2cc(Cl)ccc12)N1CCN(c2ccccc2)CC1 | 0.17 | 5.37 | 28.7 | 1.76 | 50.5
S=C(NCCCNc1ccnc2cc(Cl)ccc12)N1CCCCC1 | 0.29 | 5.24 | 104 | 0.99 | 104
